# Source: ChEMBL document CHEMBL1131571, “Potent, selective, and orally bioavailable tricyclic pyridyl acetamide N-oxide inhibitors of farnesyl protein transferase with enhanced in vivo antitumor activity” (J Med Chem, 1998)
# Experiments:
# [1] = Area under the concentration time curve (AUC) taken for 0-24 hr was measured when administered through iv route in mice; format: ADME, organism-based; parameters: time < 24 hr, route intravenous; conditions: mouse, in vivo
# Method in brief: (§1)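 Mice received a single 25 mg/kg dose, as HCl salt in 20% hydroxypropyl-β-cyclodextrin, either orally or iv by tail vein. Blood was taken by cardiac puncture after CO2 euthanasia at nine times from 2 min to 24 h, with two mice per time point. Serum was acetonitrile-precipitated and quantified by HPLC-APCI tandem MS. AUC was derived by the linear trapezoidal rule on mean concentrations. Bioavailability is the oral/iv AUC ratio, from different animals. Cmax is the highest mean oral concentration. Half-life was estimated graphically after iv dosing.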
# DLD-1 [2] = assay: The inhibition of growth of solid tumor in DLD-1 model was measured at 10 mg/kg after po administration. 0.1<p<0.25; format: functional; conditions: Homo sapiens
# [3] = target: Protein farnesyltransferase (Homo sapiens, UniProt P49354+P49356); assay: Inhibition of Farnesyltransferase; format: protein-complex assay
# Method in brief: (§2)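 Radiometric transfer assays measuring trichloroacetic acid-precipitable label. FPT: [3H]farnesyl from [3H]farnesyl pyrophosphate onto Ha-Ras-CVLS. GGPT-1: [3H]geranylgeranyl from [3H]geranylgeranyl diphosphate onto Ha-Ras-CVLL.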
# DLD-1 [4] = assay: The inhibition of growth of solid tumor in DLD-1 model was measured at 50 mg/kg after po administration. 0.01<p<0.025; format: functional; conditions: Homo sapiens
# [5] = Area under the concentration time curve (AUC) taken for 0-24 hr was measured when administered through oral route in mice; format: ADME, organism-based; parameters: time < 24 hr, route oral; conditions: mouse, in vivo; method in brief: as §1
# [6] = Biological half life was measured when given iv route in mice; format: ADME, organism-based; conditions: mouse, in vivo; method in brief: as §1
# COS-1 = assay: Inhibitory activity was measured against COS cell; format: functional, cell-based, Cercopithecidae; conditions: Chlorocebus aethiops
# Method in brief: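 Inhibition of intracellular H-Ras processing, measured in transfected Cos cells.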
# [7] = Inhibition of Geranylgeranyl transferase; parameters: species or system Homo sapiens; method in brief: as §2
# [8] = maximum concentration was measured when administered through oral route in mice; format: ADME, organism-based; parameters: route oral; conditions: mouse, in vivo; method in brief: as §1
# [9] = Oral bioavailability in mouse; format: ADME, organism-based; conditions: in vivo; method in brief: as §1
# DLD-1 [10] = assay: The inhibition of growth of solid tumor in DLD-1 model was measured at 10 mg/kg after po administration. 0.05<p<0.1; format: functional; conditions: Homo sapiens
# DLD-1 [11] = assay: The inhibition of growth of solid tumor in DLD-1 model was measured at 50 mg/kg after po administration. p<0.01; format: functional; conditions: Homo sapiens
# DLD-1 [12] = assay: The inhibition of growth of solid tumor in DLD-1 model was measured at 10 mg/kg after po administration. 0.01<p<0.025; format: functional; conditions: Homo sapiens
AUC at 24 h [1] [µg·h/mL],IC50 [3] [µM],AUC at 24 h [5] [µg·h/mL],half-life [6] [min],IC50 [7] [µM],Cmax [8] [µg/mL],bioavailability [9] [%],SMILES,inhibition in vivo at 10 mg/kg (DLD-1 [2]) [%],inhibition in vivo at 50 mg/kg (DLD-1 [4]) [%],IC50 (COS-1) [µM],inhibition in vivo at 10 mg/kg (DLD-1 [10]) [%],inhibition in vivo at 50 mg/kg (DLD-1 [11]) [%],inhibition in vivo at 10 mg/kg (DLD-1 [12]) [%]
10.6,0.04,4.1,46,> 38,10,38,O=C(Cc1cc[n+]([O-])cc1)N1CCC(C2c3ccc(Cl)cc3CCc3cc(Br)cnc32)CC1 (stereo unspecified),38,60,0.4,–,–,–
18.6,0.03,19,26.6,> 38,11,100,O=C(Cc1cc[n+]([O-])cc1)N1CCC(C2c3ccc(Cl)cc3C=Cc3cc(Br)cnc32)CC1 (stereo unspecified),–,–,0.7,21,37,–
43.7,0.04,84.9,82.2,> 33,12,100,O=C(Cc1cc[n+]([O-])cc1)N1CCC(C2c3ccc(Cl)cc3C=C(Br)c3cc(Br)cnc32)CC1 (stereo unspecified),–,–,0.6,–,70,52
–,–,–,48,38,10,75,O=C(Cc1cc[n+]([O-])cc1)N1CCC(=C2c3ccc(Cl)cc3CCc3cc(Br)cnc32)CC1,–,–,–,–,40,28
